Test results from ChEMBL document CHEMBL1275561, “In vitro activities of doripenem, a new broad-spectrum carbapenem, against recently collected clinical anaerobic isolates, with emphasis on the Bacteroides fragilis group” (2008).
Values after ≈ are worked out from the molar mass of the structure shown.

Experiments:
Assay type in all cases: functional
Bacteroides caccae [1] = experiment: Antimicrobial activity against Bacteroides caccae assessed as resistant isolates by agar dilution method
How it was run: (§1)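 CLSI agar dilution on enriched brucella agar (5% lysed defibrinated sheep blood, 1 μg/ml vitamin K1), plates made on test day. Log-phase inocula adjusted to 0.5 McFarland; about 10^5 CFU/spot by Steers replicator. Incubated anaerobically at 37°C for 48 h. MIC was the lowest concentration giving a marked change in growth versus the drug-free control plate. Resistance rates used CLSI anaerobe breakpoints. Controls were B. fragilis ATCC 25285 and B. thetaiotaomicron ATCC 29741.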

[2] = system: Parabacteroides distasonis; experiment: Antimicrobial activity against Bacteroides distasonis by agar dilution method
How it was run: (§2)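 CLSI agar dilution on enriched brucella agar (5% lysed defibrinated sheep blood, 1 μg/ml vitamin K1), with drug plates made on the test day. Log-phase cells were adjusted to 0.5 McFarland, and about 10^5 CFU/spot was delivered by Steers replicator. Plates were incubated anaerobically at 37°C for 48 h. MIC was the lowest concentration giving a marked growth change versus the control plate. Controls were B. fragilis ATCC 25285 and B. thetaiotaomicron ATCC 29741.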

Bacteroides nordii [3] = experiment: Antimicrobial activity against Bacteroides nordii by agar dilution method; how it was run: as §2
Bacteroides fragilis [4] = experiment: Antimicrobial activity against Bacteroides fragilis by agar dilution method; how it was run: as §2
Bacteroides ovatus [5] = experiment: Antimicrobial activity against Bacteroides ovatus assessed as resistant isolates by agar dilution method; how it was run: as §1
Bacteroides uniformis [6] = experiment: Antimicrobial activity against Bacteroides uniformis assessed as resistant isolates by agar dilution method; how it was run: as §1
Cutibacterium acnes [7] = experiment: Antimicrobial activity against Propionibacterium acnes by agar dilution method
How it was run: (§3)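 Log-phase isolates were adjusted to 0.5 McFarland, and about 10^5 CFU/spot was delivered by Steers replicator. Plates were incubated anaerobically at 37°C for 48 h. MIC was the lowest concentration giving a marked growth change versus the control plate. Eubacterium lentum ATCC 43055 was the QC strain, with repeats when out of range.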

Bacteroides fragilis [8] = experiment: Antimicrobial activity against Bacteroides fragilis assessed as resistant isolates by agar dilution method; how it was run: as §1
Parabacteroides merdae [9] = experiment: Antimicrobial activity against Bacteroides merdae assessed as resistant isolates by agar dilution method; how it was run: as §1
Propionibacterium [10] = experiment: Antimicrobial activity against Propionibacterium sp. by agar dilution method; how it was run: as §3
Cutibacterium acnes [11] = experiment: Antimicrobial activity against Propionibacterium acnes assessed as resistant isolates by agar dilution method
How it was run: (§4)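 Agar dilution following CLSI on brucella agar with 5% lysed defibrinated sheep blood and 1 μg/ml vitamin K1, plates made on test day. Log-phase cells at 0.5 McFarland, about 10^5 CFU/spot by Steers replicator, 48 h anaerobic at 37°C. MIC read as the lowest concentration causing a marked growth change versus control. Resistance counted by CLSI anaerobe breakpoints. Eubacterium lentum ATCC 43055 served as control.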

Finegoldia magna [12] = experiment: Antimicrobial activity against Finegoldia magna assessed as resistant isolates by agar dilution method; how it was run: as §4
Peptostreptococcus sp. = experiment: Antimicrobial activity against Peptostreptococcus sp. by agar dilution method; how it was run: as §3
Propionibacterium [13] = experiment: Antimicrobial activity against Propionibacterium sp. assessed as resistant isolates by agar dilution method; how it was run: as §4
[14] = system: Bacteroides thetaiotaomicron; experiment: Antimicrobial activity against Bacteroides thetaiotaomicron by agar dilution method; how it was run: as §2
Phocaeicola vulgatus [15] = experiment: Antimicrobial activity against Bacteroides vulgatus by agar dilution method; how it was run: as §2
Bacteroides ovatus [16] = experiment: Antimicrobial activity against Bacteroides ovatus by agar dilution method; how it was run: as §2
Anaerococcus prevotii = experiment: Antimicrobial activity against Anaerococcus prevotii by agar dilution method
How it was run: (§5)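 Gram-positive anaerobes were tested by CLSI agar dilution on brucella agar enriched with 5% lysed defibrinated sheep blood and 1 μg/ml vitamin K1. Inoculum was log-phase growth at 0.5 McFarland, about 10^5 CFU/spot by replicator. Incubation was anaerobic, 37°C, 48 h. MIC was the lowest concentration with a marked growth change versus the drug-free plate. Eubacterium lentum ATCC 43055 was the control, and tests were repeated if it fell outside the CLSI range.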

[17] = system: Parabacteroides distasonis; experiment: Antimicrobial activity against Bacteroides distasonis assessed as resistant isolates by agar dilution method; how it was run: as §1
Bacteroides nordii [18] = experiment: Antimicrobial activity against Bacteroides nordii assessed as resistant isolates by agar dilution method; how it was run: as §1
Bacteroides eggerthii [19] = experiment: Antimicrobial activity against Bacteroides eggerthii by agar dilution method; how it was run: as §2
Bacteroides uniformis [20] = experiment: Antimicrobial activity against Bacteroides uniformis by agar dilution method; how it was run: as §2
[21] = system: Peptoniphilus asaccharolyticus; experiment: Antimicrobial activity against Peptoniphilus asaccharolyticus assessed as resistant isolates by agar dilution method; settings: pooled result: one value given for 4 cell lines, strains, targets or settings; how it was run: as §4
Bacteroides eggerthii [22] = experiment: Antimicrobial activity against Bacteroides eggerthii assessed as resistant isolates by agar dilution method; how it was run: as §1
Parabacteroides merdae [23] = experiment: Antimicrobial activity against Bacteroides merdae by agar dilution method; how it was run: as §2
[24] = system: Bacteroides thetaiotaomicron; experiment: Antimicrobial activity against Bacteroides thetaiotaomicron assessed as resistant isolates by agar dilution method; how it was run: as §1
Phocaeicola vulgatus [25] = experiment: Antimicrobial activity against Bacteroides vulgatus assessed as resistant isolates by agar dilution method; how it was run: as §1
Bacteroides caccae [26] = experiment: Antimicrobial activity against Bacteroides caccae by agar dilution method; how it was run: as §2
[27] = system: Peptoniphilus asaccharolyticus; experiment: Antimicrobial activity against Peptoniphilus asaccharolyticus by agar dilution method; how it was run: as §5
[Clostridium] innocuum [28] = Antimicrobial activity against Clostridium innocuum by agar dilution method
Finegoldia magna [29] = experiment: Antimicrobial activity against Finegoldia magna by agar dilution method; how it was run: as §5
Clostridium subterminale = experiment: Antimicrobial activity against Clostridium subterminale by agar dilution method
Clostridium tertium = experiment: Antimicrobial activity against Clostridium tertium by agar dilution method
[Clostridium] innocuum [30] = Antimicrobial activity against Clostridium innocuum assessed as resistant isolates by agar dilution method; settings: pooled result: one value given for 4 cell lines, strains, targets or settings
Parvimonas micra = experiment: Antimicrobial activity against Micromonas micros by agar dilution method; how it was run: as §5
Clostridium perfringens = experiment: Antimicrobial activity against Clostridium perfringens by agar dilution method
Clostridioides difficile = experiment: Antimicrobial activity against Clostridium difficile by agar dilution method
[31] = system: Clostridium paraputrificum; experiment: Antimicrobial activity against Clostridium paraputrificum by agar dilution method

SMILES: COc1c(N2C[C@@H]3CCCN[C@@H]3C2)c(F)cc2c(=O)c(C(=O)O)cn(C3CC3)c12 [MOXIFLOXACIN]
- Activity (Bacteroides caccae [1]): 50%
- MIC50 [2]: 8 µg/mL (≈ 19.9 µM)
- MIC90 [2]: 16 µg/mL (≈ 39.9 µM)
- MIC50 (Bacteroides nordii [3]): 2 µg/mL (≈ 4.98 µM)
- MIC90 (Bacteroides nordii [3]): 16 µg/mL (≈ 39.9 µM)
- MIC50 (Bacteroides fragilis [4]): 1 µg/mL (≈ 2.49 µM)
- MIC90 (Bacteroides fragilis [4]): 8 µg/mL (≈ 19.9 µM)
- Activity (Bacteroides ovatus [5]): 40%
- Activity (Bacteroides uniformis [6]): 14.3%
- MIC50 (Cutibacterium acnes [7]): 0.25 µg/mL (≈ 0.623 µM)
- MIC90 (Cutibacterium acnes [7]): 0.5 µg/mL (≈ 1.25 µM)
- Activity (Bacteroides fragilis [8]): 29.3%
- Activity (Parabacteroides merdae [9]): 40%
- MIC (Propionibacterium [10]): 0.25 µg/mL (≈ 0.623 µM)
- MIC50 (Propionibacterium [10]): 0.25 µg/mL (≈ 0.623 µM)
- MIC90 (Propionibacterium [10]): 0.5 µg/mL (≈ 1.25 µM)
- Activity (Cutibacterium acnes [11]): 0%
- Activity (Finegoldia magna [12]): 40%
- MIC50 (Peptostreptococcus sp.): 0.5 µg/mL (≈ 1.25 µM)
- MIC90 (Peptostreptococcus sp.): 16 µg/mL (≈ 39.9 µM)
- Activity (Propionibacterium [13]): 0%
- MIC50 [14]: 4 µg/mL (≈ 9.96 µM)
- MIC90 [14]: 32 µg/mL (≈ 79.7 µM)
- MIC50 (Phocaeicola vulgatus [15]): 8 µg/mL (≈ 19.9 µM)
- MIC90 (Phocaeicola vulgatus [15]): 64 µg/mL (≈ 159 µM)
- MIC50 (Bacteroides ovatus [16]): 2 µg/mL (≈ 4.98 µM)
- MIC90 (Bacteroides ovatus [16]): 32 µg/mL (≈ 79.7 µM)
- MIC50 (Anaerococcus prevotii): 0.5 µg/mL (≈ 1.25 µM)
- MIC90 (Anaerococcus prevotii): 16 µg/mL (≈ 39.9 µM)
- Activity [17]: 53.3%
- Activity (Bacteroides nordii [18]): 40%
- MIC50 (Bacteroides eggerthii [19]): 2 µg/mL (≈ 4.98 µM)
- MIC90 (Bacteroides eggerthii [19]): 16 µg/mL (≈ 39.9 µM)
- MIC50 (Bacteroides uniformis [20]): 4 µg/mL (≈ 9.96 µM)
- MIC90 (Bacteroides uniformis [20]): 64 µg/mL (≈ 159 µM)
- Activity [21]: 14.8%
- Activity (Bacteroides eggerthii [22]): 40%
- MIC50 (Parabacteroides merdae [23]): 2 µg/mL (≈ 4.98 µM)
- MIC90 (Parabacteroides merdae [23]): 16 µg/mL (≈ 39.9 µM)
- Activity [24]: 30.8%
- Activity (Phocaeicola vulgatus [25]): 48.4%
- MIC50 (Bacteroides caccae [26]): 4 µg/mL (≈ 9.96 µM)
- MIC90 (Bacteroides caccae [26]): 16 µg/mL (≈ 39.9 µM)

SMILES: CN[C@H](CC(C)C)C(=O)N[C@H]1C(=O)N[C@@H](CC(N)=O)C(=O)N[C@H]2C(=O)N[C@H]3C(=O)N[C@H](C(=O)N[C@H](C(=O)O)c4cc(O)cc(O)c4-c4cc3ccc4O)[C@H](O)c3ccc(c(Cl)c3)Oc3cc2cc(c3O[C@@H]2O[C@H](CO)[C@@H](O)[C@H](O)[C@H]2O[C@H]2C[C@](C)(N)[C@H](O)[C@H](C)O2)Oc2ccc(cc2Cl)[C@H]1O [VANCOMYCIN]
- MIC50 [27]: 1 µg/mL (≈ 0.69 µM)
- MIC90 [27]: 2 µg/mL (≈ 1.38 µM)
- MIC50 ([Clostridium] innocuum [28]): 8 µg/mL (≈ 5.52 µM)
- MIC90 ([Clostridium] innocuum [28]): 16 µg/mL (≈ 11 µM)
- MIC50 (Finegoldia magna [29]): 1 µg/mL (≈ 0.69 µM)
- MIC90 (Finegoldia magna [29]): 1 µg/mL (≈ 0.69 µM)
- MIC50 (Clostridium subterminale): 8 µg/mL (≈ 5.52 µM)
- MIC90 (Clostridium subterminale): 16 µg/mL (≈ 11 µM)
- MIC50 (Clostridium tertium): 8 µg/mL (≈ 5.52 µM)
- MIC90 (Clostridium tertium): 16 µg/mL (≈ 11 µM)
- MIC (Cutibacterium acnes [7]): 1 µg/mL (≈ 0.69 µM)
- MIC50 (Cutibacterium acnes [7]): 1 µg/mL (≈ 0.69 µM)
- MIC90 (Cutibacterium acnes [7]): 1 µg/mL (≈ 0.69 µM)
- MIC (Propionibacterium [10]): 1 µg/mL (≈ 0.69 µM)
- MIC50 (Propionibacterium [10]): 1 µg/mL (≈ 0.69 µM)
- MIC90 (Propionibacterium [10]): 1 µg/mL (≈ 0.69 µM)
- Activity (Cutibacterium acnes [11]): 0%
- Activity ([Clostridium] innocuum [30]): 0%
- Activity (Finegoldia magna [12]): 0%
- MIC50 (Parvimonas micra): 1 µg/mL (≈ 0.69 µM)
- MIC90 (Parvimonas micra): 2 µg/mL (≈ 1.38 µM)
- MIC50 (Peptostreptococcus sp.): 1 µg/mL (≈ 0.69 µM)
- MIC90 (Peptostreptococcus sp.): 2 µg/mL (≈ 1.38 µM)
- Activity (Propionibacterium [13]): 0%
- MIC (Clostridium perfringens): 1 µg/mL (≈ 0.69 µM)
- MIC50 (Clostridium perfringens): 1 µg/mL (≈ 0.69 µM)
- MIC90 (Clostridium perfringens): 2 µg/mL (≈ 1.38 µM)
- MIC50 (Anaerococcus prevotii): 1 µg/mL (≈ 0.69 µM)
- MIC90 (Anaerococcus prevotii): 2 µg/mL (≈ 1.38 µM)
- MIC (Clostridioides difficile): 1 µg/mL (≈ 0.69 µM)
- Activity [21]: 2.4%
- MIC50 [31]: 8 µg/mL (≈ 5.52 µM)
- MIC90 [31]: 16 µg/mL (≈ 11 µM)
